This is a sample that favours compounds with a hit; in the whole collection about 3.5% have one here.
MrgX1 allo act – allosterically activates human MrgX1 receptor signaling. 0.63% of 310,000 active. Q96LB2. B-score at 10 µM. AID 588675. MrgX1-HEK293, Fluo-4 calcium flux, FDSS; hits give high values;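 active = plate-corrected calcium response at least 3 library SD above typical, normal starting fluorescence, not activating the receptor alone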;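 also: compound read alongside a low EC10 to EC30 dose of BAM8-22 agonist; peak minus trough fluorescence over baseline measured at the second addition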
Target sequence (Q96LB2 whole entry, looked up): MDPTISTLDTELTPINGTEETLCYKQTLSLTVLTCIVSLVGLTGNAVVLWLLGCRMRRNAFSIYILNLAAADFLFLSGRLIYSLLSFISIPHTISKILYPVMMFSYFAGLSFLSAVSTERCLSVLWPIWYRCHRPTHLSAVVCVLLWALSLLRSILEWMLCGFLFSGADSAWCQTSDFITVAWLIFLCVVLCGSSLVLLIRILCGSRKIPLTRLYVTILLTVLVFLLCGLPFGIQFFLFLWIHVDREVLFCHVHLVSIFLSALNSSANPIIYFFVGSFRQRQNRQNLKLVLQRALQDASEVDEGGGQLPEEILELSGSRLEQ
RGS4 block – human RGS4 inhibition. P49798. HEK293 M3R/RGS4 inducible, Fluo-4 calcium flux; hits give high values; triggered by carbachol at its EC20. B-score at 10 µM. 0.45% of 310,000 active. AID 463165;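 active = B-score, a plate-corrected calcium signal, over three deviations above library mean, with baseline fluorescence within five deviations of library mean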;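 also: RGS4 expression induced by doxycycline in cells with stable M3 receptor; B-score is computed from the integrated fluorescence ratio over baseline after carbachol; higher B-score means a larger calcium signal and so more RGS4 inhibition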
Target sequence (P49798 whole entry, looked up): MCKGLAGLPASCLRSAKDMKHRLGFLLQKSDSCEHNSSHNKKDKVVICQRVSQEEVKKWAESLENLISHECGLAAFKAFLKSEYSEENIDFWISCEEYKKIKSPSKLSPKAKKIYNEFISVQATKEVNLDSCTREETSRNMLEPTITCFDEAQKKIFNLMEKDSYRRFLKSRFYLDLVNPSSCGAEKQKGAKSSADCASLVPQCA
MrgX1 antag – antagonists of human MrgX1 receptor; MRGX1-HEK293 calcium flux, Fluo-4, BAM8-22 antagonism; hits give low values; B-score at 10 µM; 1.3% of 310,000 active; AID 588676;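 active = calcium-response B-score plate-corrected more than 3 library SD below zero, starting fluorescence within 5 deviations, no agonist response on first addition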;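 also: peak minus trough fluorescence over baseline after final BAM8-22 challenge near maximal dose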
MrgX1 agonist – human MrgX1 receptor agonism, primary screen; Q96LB2; MrgX1-HEK293 cells, Fluo-4 calcium fluorescence, agonist mode; hits give high values; B-score at 10 µM; 0.44% of 310,000 active; AID 588627;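 active = calcium response B-score plate-corrected fluorescence ratio at least 3 library SD, with starting fluorescence B-score inside 5 SD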
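Test system: HEK293 cells stably expressing human MrgX1 receptor; Input: fifteen thousand cells per well; Dosing: compound delivered in addition one of three; Schedule: overnight seeding, then 1 h dark dye loading; Technique: Fluo-4 NW calcium fluorescence; Measure: B-scored fluorescence response ratio; Controls: positive and negative controls per plate.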
RGS4 pot – RGS4 potentiation or activation. 0.92% of 310,000 active. HEK293 M3R/inducible RGS4, carbachol calcium flux Fluo4; hits give low values. AID 463111. B-score at 10 µM;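 active = B-score of the integrated calcium signal more than 4 SD below the library mean, with starting fluorescence not abnormally high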;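 also: negative B-score means reduced calcium response which marks RGS4 activation or potentiation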
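Assay system: HEK293 FlpIn-TREx cells, stable M3R, doxycycline-inducible RGS4 / Probe or stimulus: carbachol, ECmax concentration / Times: overnight RGS4 induction, 30 min dye load 37 °C, 20 min compound RT / Signal: kinetic calcium fluorescence imaging with Fluo4-AM dye, 2 µM / Measure: Agonist-evoked peak-minus-minimum fluorescence over baseline, integrated ratio, B score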
Starred values were filed as active, the others as inactive; i = inactive; nt = no result given; ! = a repeat was not active.

SMILES	MrgX1 allo act	RGS4 block	MrgX1 antag	MrgX1 agonist	RGS4 pot
COc1ccc(-c2csc(N=C(N)N)n2)cc1	i	i	i	i	i
Cc1onc(-c2c(F)cccc2Cl)c1C(=O)N1C=CC(C(F)(F)F)=NCC1	i	i	i	i	i
Cc1ccc2sc(NNC(=O)c3cc(=O)c4ccccc4o3)nc2c1C	i	i	-8.7*	i	i
CCN(CC(=O)Nc1c(F)cccc1F)C(=O)CSCC(=O)Nc1cccc(C)c1	i	i	i	i	i
Cc1nc(N2CCOCC2)nc(OCCN2CCOCC2)c1[N+](=O)[O-]	i	i	-5.2*	i	i
COc1ccc(NC(=O)COC(=O)c2ccc(OCc3ccccc3Cl)c(OC)c2)c(OC)c1	i	i	-6*	i	i
O=C(Nc1cccc(-c2ccc(N3CCCCC3)nn2)c1)c1ccco1	i	i	i	i	i
CCOC(=O)c1ccc(S(=O)(=O)NNC(=O)c2cccc(N(C)C)c2)cc1	7.1*	i	i	i	i
Cc1ccc2c(c1)cc(CN(Cc1cccnc1)C(=O)c1ccccc1)c1nnnn12	i	i	i	i	i
COc1ccc(OC)c(-c2cc(C(=O)N3CCN(c4ncccn4)CC3)c3ccccc3n2)c1	i	i	i	i	-7.1*
COc1ccc(CN(C)S(=O)(=O)c2nnc(NC(=O)c3ccccc3)s2)cc1OC	i	i	i	i	i
Cc1ccc(S(=O)(=O)c2cc3c(=O)n4ccccc4nc3n(Cc3ccco3)c2=N)cc1C	i	i	i	31*	i
Cc1ccc(CNc2nc(-c3cccnc3)nc3ccccc23)cc1	i	i	i	i	i
Cc1ccc(-n2cc(-c3ccccc3)c3c(N4CCN(C)CC4)ncnc32)cc1	i	i	i	i	i
CCOc1ccc(S(=O)(=O)N2CCCC(C(=O)NCc3cccnc3)C2)cc1Cl (stereo not given)	i	i	i	i	i
CC(C)(C)c1ccc(/C=N/NC(=O)C[n+]2ccccc2)cc1	i	i	i	i	-7.1*
CCOc1cc(N2CCOCC2)c(OCC)cc1NC(=O)CN1C(=O)NC(C)(C2CC2)C1=O (stereo not given)	i	i	-4.7*	i	i
COc1ccc(COC(=O)C2=C(C)NC(=O)NC2c2ccc(OC)cc2)cc1 (stereo not given)	i	i	i	i	i
O=C(N/N=C/c1ccccc1)c1[nH]c2ccc(Br)cc2c1-c1ccccc1	i	i	i	i	i
COC1(OC)C(/C=C/c2ccc(Cl)cc2)C(C#N)(C#N)C1(OC)OC (stereo not given)	8.5*	i	i	i	i
CSc1ccc2c(c1)C(N1CCN(C)CC1)Cc1ccccc1S2 (stereo not given)	i	i	i	i	-7.4*!
CC1=NOC(=O)/C1=C/c1ccc(N(C)C)cc1	i	i	i	46*	i
Cc1ccccc1-n1ncc2c1CC(C)(C)CC2NC(=O)c1ccncc1 (stereo not given)	i	i	i	i	i
CC(Oc1ccc(Br)cc1Cl)C(=O)Nc1ccncc1 (stereo not given)	i	i	i	i	i
COc1ccc(NC(=O)Nc2nnc(Cc3ccc(F)cc3)s2)cc1	i	i	i	i	i
SMILES	MrgX1 allo act	RGS4 block	MrgX1 antag	MrgX1 agonist	RGS4 pot
CC/C(=N\Nc1ccccc1[N+](=O)[O-])c1ccc(O)cc1	i	i	i	i	i
COc1ccc(N2CCN(C(=O)Cn3nnc(-c4ccccc4N)n3)CC2)cc1	i	i	i	i	i
Cc1cccc(C)c1OCC(O)Cn1c2ccccc2c2ccccc21 (stereo not given)	i	i	i	i	-7.1*
CCCN1C(=O)/C(=C/c2ccc(N3CCCC3)c(C)c2)NC1=S	i	i	i	47*	i
C/C(=N\O)C(C)(C)Nc1ccc(Cl)cc1	i	i	i	44*	i
CCOC(=O)Nc1ccc2c(c1)N(C(=O)N(C)C)c1ccccc1CC2	i	i	i	i	i
Cc1cccc(N2CCN(C(=O)CCC(=O)N3CC(C)Oc4ccccc43)CC2)c1C (stereo not given)	i	i	i	i	i
O=[N+]([O-])c1cc([N+](=O)[O-])c(Oc2c(F)cccc2F)cc1NN1CCCCC1	i	i	i	i	i
COc1ccc(NC(=O)COC(=O)c2ccc(O)cc2)c([N+](=O)[O-])c1	i	i	-5.5*	i	i
COC(=O)[C@@H]1C(c2c(OC)cc(OC)cc2OC)=NO[C@H]1C(=O)OC	i	i	-6.2*	i	i
O=C(NCC(c1cccs1)N1CCOCC1)C1CCN(S(=O)(=O)c2ccccc2C(F)(F)F)CC1 (stereo not given)	i	i	i	i	i
CC1CCN(CCCOc2ccc(Cl)cc2Br)CC1	i	i	i	i	i
O=C(NCc1ccco1)c1cc2c(s1)CCCCC2	i	i	i	i	-7.1*
CCN(CC)c1ccc(/C=C(/C#N)C(=O)NCc2ccccc2)o1	7*	i	i	i	i
CCN(CC(=O)Nc1ccc(S(=O)(=O)N2CCCC2)cc1)Cc1ccccc1	i	i	i	i	i
Cc1cc2ncn(C(=O)c3c(-c4c(Cl)cccc4Cl)noc3C)c2cc1C	i	i	i	i	-7.2*
Cc1ccc(S(=O)(=O)CC#CCOC(=O)c2ccc([N+](=O)[O-])cc2)cc1	i	i	i	43*	i
Cc1cc(C(=O)Nc2c(C)nn(Cc3ccc(F)cc3)c2C)on1	i	i	-4.9*	i	i
Cc1c(C(=O)Nc2ccc(Cl)cc2)c2ccccn2c1C(=O)c1ccc(F)cc1	i	i	i	i	-9.1*
Cc1cc(NC(=O)CC2CCCC2)ccc1Br	i	i	i	i	i
CCCCCC(=O)C(=O)c1ccc(O)cc1O	i	i	i	i	i
CC(=O)N1Cc2ccccc2CC1C(=O)NCc1ccccc1F (stereo not given)	i	i	i	i	i
O=C(COC(=O)CSc1ccccc1)NCCNC(=O)COC(=O)CSc1ccccc1	i	i	i	i	i
Cc1ccc(C)c(-c2cc(C(=O)Nc3cccnc3)c3ccccc3n2)c1	i	i	i	i	-7.6*
COc1ccc(-c2oc3ccc(-c4cc(OC)c(OC)c(OC)c4)cc3c2C#Cc2ccsc2)cc1	i	i	i	i	i
C=CCn1c(SCCCC)nc(O)cc1=O	10*!	i	i	i	i
Cc1ccc(C)c2sc(N3CCN(C(=O)c4ccc([N+](=O)[O-])o4)CC3)nc12	i	i	-7.5*	i	i
COCCOn1c(SCCOC)nc2ccccc2c1=O	i	i	i	i	i
